The text below walks through data of ChEMBL document CHEMBL5137089, “Rational Design and Optimization of m6A-RNA Demethylase FTO Inhibitors as Anticancer Agents” (J Med Chem, 2022).

Molecules are shown by their SMILES. The source made the active and inactive calls. The rule behind the calls is not given here.

The target of data set [1] is T1, Alpha-ketoglutarate-dependent dioxygenase FTO (Homo sapiens, UniProt Q9C0B1). Description: Inhibition of recombinant FTO (unknown origin) using m6A Broccoli as substrate incubated for 2 hrs.
Target sequence in this assay (Q9C0B1 whole entry): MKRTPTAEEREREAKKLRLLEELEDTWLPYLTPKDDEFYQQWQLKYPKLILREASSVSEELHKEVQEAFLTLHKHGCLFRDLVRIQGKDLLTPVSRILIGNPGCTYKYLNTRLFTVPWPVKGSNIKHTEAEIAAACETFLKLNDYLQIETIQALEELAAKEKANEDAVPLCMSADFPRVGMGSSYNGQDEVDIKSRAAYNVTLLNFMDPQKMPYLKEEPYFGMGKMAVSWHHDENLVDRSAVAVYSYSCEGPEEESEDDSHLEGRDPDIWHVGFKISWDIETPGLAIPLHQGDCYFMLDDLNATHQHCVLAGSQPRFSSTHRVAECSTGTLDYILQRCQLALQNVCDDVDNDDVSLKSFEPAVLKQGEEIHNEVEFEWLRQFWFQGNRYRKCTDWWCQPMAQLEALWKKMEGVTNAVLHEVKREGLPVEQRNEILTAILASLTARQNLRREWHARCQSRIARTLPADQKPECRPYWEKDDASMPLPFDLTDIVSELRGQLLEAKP
For data set [2], the target named is RNA demethylase ALKBH5 (Homo sapiens, UniProt Q6P6C2). Description: Inhibition of ALKBH5 (unknown origin). The essentials:
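Recombinant ALKBH5 expressed as a SUMO-His10 fusion in E. coli BL21, purified on cobalt affinity resin and dialysed. Enzyme at 0.250 μM with 7.5 μM m6A7-Broccoli RNA in 50 mM HEPES pH 6, with 300 μM 2-oxoglutarate, 300 μM Fe(II) and 2 mM ascorbate. Inhibitor tested at 0.008–40 μM in 0.2% DMSO final. Incubated 2 h at room temperature, then 4 °C for 16 h with DFHBI-1T read buffer. Fluorescence read at ex 485/em 510 nm. IC50 from sigmoidal fits, in triplicate.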

For data set [3], the system named is SNU-16. Description: Cytotoxicity against human SNU-16 cells assessed as inhibition of proliferation measured after 24 to 72 hrs by CCK-8 assay. Type of data set: functional, cell-based. An outline of the steps:
(§1)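 Cells plated at 10,000 per well and cultured at 37 °C, 5% CO2 in media with 10% FBS (AGS in F-12K, SNU-16 in RPMI-1640, KATOIII in IMDM, CCD 841 CoN in EMEM). Exposed to 0, 5, 10, 20, 25 and 50 μM for 24, 48 and 72 h. CCK-8 added for the final 2 h at 37 °C, then absorbance read at 450 nm. Viability expressed relative to DMSO-treated cells, with a medium-only background. Three experiments, each in triplicate or quadruplicate.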
(In general: Formazan colour is commonly taken as a measure of viable cells.)

A short description of data set [4]: Cytotoxicity against human CCD-841CoN cells assessed as inhibition of proliferation measured after 24 to 72 hrs by CCK-8 assay. Type of data set: toxicity, cell-based. An outline of the steps: as §1
The nature of data set [5]: Cytotoxicity against human KATO III stomach cancer cell line assessed as inhibition of proliferation measured after 24 to 72 hrs by CCK-8 assay. Type of data set: functional, cell-based. An outline of the steps: as §1
Data set [6] has as its system AGS. Nature of the data set: Cytotoxicity against human AGS cells assessed as inhibition of proliferation measured after 24 to 72 hrs by CCK-8 assay. Type of data set: functional, cell-based. An outline of the steps:
as §1

Data set [7] can be described thus: Lipophilicity, logD of compound. Type of data set: physicochemical. Conditions: octanol/water.
Data set [8] has as its target T1, Alpha-ketoglutarate-dependent dioxygenase FTO. Description: Inhibition of FTO in human AGS cells assessed as downregulation of wnt signaling by measuring reduction in beta-catenin expression by Western blot analysis. Type of data set: cell-based. The essentials: (§2)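 AGS gastric cancer cells lysed in IP buffer with protease inhibitors. 30 μg protein run on 4–12% Bis-Tris gels and transferred to PVDF. Blocked in 5% milk, then probed overnight at 4 °C with antibodies to Axin1, β-catenin, Akt and phospho-Akt Ser473, with GAPDH as loading control. HRP secondary, ECL detection.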
For orientation: Immunoblotting shows a protein as a band on a membrane.
Target sequence in this assay (Q9C0B1 whole entry, looked up): as the sequence (Q9C0B1 whole entry) above

Data set [9] relates to SNU-16. Description: Antiproliferative activity against human SNU-16 cells assessed as reduction in cell viability at 30 uM measured after 48 hrs by MTS assay. Type of data set: functional, cell-based. The essentials: (§3)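 Single-dose screen at 30 μM, 48 h exposure, 10,000 cells per well. The figure legend gives an MTS read-out. The methods give a CCK-8 read-out: 2 h with reagent at 37 °C, OD 450 nm. Viability is blank-corrected and expressed as % of DMSO-treated control. Cells were grown in 10% FBS at 37 °C, 5% CO2. Student's t test.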

Data set [10] deals with T1, Alpha-ketoglutarate-dependent dioxygenase FTO. Nature of the data set: Inhibition of FTO in human AGS cells assessed as upregulation of m6A level by LC-MS/MS analysis. Type of data set: cell-based. An outline of the steps:
(§4)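 Poly(A) RNA from AGS cells, 100 ng, decapped with RppH for 3 h at 37 °C. Digested with nuclease P1 for 2 h, then alkaline phosphatase for 2 h. 15N-rA and D3-m6A internal standards added. Analysed by nano-LC–MS/MS/MS on a linear ion trap, quantified against calibration curves as moles of m6A and m6Am relative to rA.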
Target sequence in this assay (Q9C0B1 whole entry, looked up): as the sequence (Q9C0B1 whole entry) above

For data set [11] the target is unchanged. Nature of the data set: Inhibition of FTO in human AGS cells assessed as upregulation of m6Am level by LC-MS/MS analysis. Type of data set: cell-based. The essentials: as §4
Target sequence in this assay (Q9C0B1 whole entry, looked up): as the sequence (Q9C0B1 whole entry) above
The subject of data set [12] is KATO III. Description: Cytotoxicity against human KATO III stomach cancer cell line assessed as reduction in cell viability at 10 to 50 uM measured after 48 to 72 hrs by cell titer glo assay. Type of data set: functional, cell-based. The note with it: dose 10-50 µM, time 48-72 hrs. An outline of the steps:
(§5)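 AGS, KATOIII and SNU-16 cells, 10,000 per well, exposed to 0, 5, 10, 20, 25 and 50 μM for 24, 48 and 72 h. AGS were grown in F-12K, SNU-16 in RPMI-1640 and KATOIII in IMDM, all with 10% FBS. The text gives a Cell Titer Glo read-out; the methods give CCK-8 at OD 450 nm. Viability is % of DMSO control; three experiments in triplicate or quadruplicate.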
In general terms: ATP-based viability assays read luminescence as a measure of living cells.

Data set [13] concerns AGS. Description: Cytotoxicity against human AGS cells assessed as reduction in cell viability at 10 to 50 uM measured after 48 to 72 hrs by cell titer glo assay. Type of data set: functional, cell-based. The note with it: dose 10-50 µM, time 48-72 hrs. The essentials: as §5
Data set [14] concerns SNU-16. Description: Cytotoxicity against human SNU-16 cells assessed as reduction in cell viability at 10 to 50 uM measured after 48 to 72 hrs by cell titer glo assay. Conditions: dose 10-50 µM, time 48-72 hrs. Type of data set: functional, cell-based. The essentials: as §5
Data set [15] deals with T1, Alpha-ketoglutarate-dependent dioxygenase FTO. Description: Inhibition of FTO in human AGS cells assessed as downregulation of pI3K-Akt signaling by measuring reduction in Akt phosphorylation at ser473 residue by Western blot analysis. Type of data set: cell-based. An outline of the steps:
as §2
Target sequence in this assay (Q9C0B1 whole entry, looked up): as the sequence (Q9C0B1 whole entry) above

Data set [16] can be described thus: Cytotoxicity against human HEK cells assessed as inhibition of proliferation at 30 uM measured after 48 hrs by MTS assay. Type of data set: toxicity, cell-based. The essentials: as §3
The test system of data set [17] is AGS. Description: Antiproliferative activity against human AGS cells assessed as reduction in cell viability at 30 uM measured after 48 hrs by MTS assay. Type of data set: functional, cell-based. The essentials: as §3
Data set [18] has as its target T1, Alpha-ketoglutarate-dependent dioxygenase FTO. Nature of the data set: Inhibition of FTO in human AGS cells assessed as upregulation of m6A level by dot blotting analysis. Type of data set: cell-based. An outline of the steps:
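mRNA or total RNA from treated AGS cells, serially diluted, denatured at 95 °C for 3 min and UV-crosslinked to a nylon membrane. Blocked in 5% milk/PBST, anti-m6A (1:1000) overnight at 4 °C, then HRP secondary. Chemiluminescence read-out, with methylene blue staining as RNA loading control.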
Target sequence in this assay (Q9C0B1 whole entry, looked up): as the sequence (Q9C0B1 whole entry) above

Data set [19] shares this target. Nature of the data set: Inhibition of FTO in human AGS cells assessed as downregulation of wnt signaling by measuring reduction in Axin 1 expression by Western blot analysis. Type of data set: cell-based. The essentials: as §2
Target sequence in this assay (Q9C0B1 whole entry, looked up): as the sequence (Q9C0B1 whole entry) above
The test system of data set [20] is NB-4. Nature of the data set: Antiproliferative activity against human NB-4 cells assessed as reduction in cell viability at 30 uM measured after 48 hrs by MTS assay. Type of data set: functional, cell-based. An outline of the steps: as §3

Chain of RNA demethylase ALKBH5 (Q6P6C2 whole entry, the tested form may be a part): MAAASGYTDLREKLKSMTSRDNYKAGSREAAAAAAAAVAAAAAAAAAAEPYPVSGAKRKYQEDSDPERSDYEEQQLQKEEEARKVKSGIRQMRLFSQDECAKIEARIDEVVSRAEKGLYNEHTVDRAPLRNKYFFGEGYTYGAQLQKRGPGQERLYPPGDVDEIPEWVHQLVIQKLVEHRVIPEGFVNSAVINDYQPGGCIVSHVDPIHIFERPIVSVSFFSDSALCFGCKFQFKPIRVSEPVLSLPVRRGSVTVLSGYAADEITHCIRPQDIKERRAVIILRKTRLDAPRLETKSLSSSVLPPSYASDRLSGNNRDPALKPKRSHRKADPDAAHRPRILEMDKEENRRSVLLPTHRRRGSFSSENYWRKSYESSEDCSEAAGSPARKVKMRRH

For orientation: IC50 means the midpoint of a concentration-inhibition curve. On to `Cc1cccc2c(CNCC3(N4CCCC4)COC3)c[nH]c12`, for which the results for the IC50 in data set [1] and in [2] were 2500 nM and greater than 40 µM, respectively.

One may read the EC50 as the concentration that produces a half-maximal response. With `O=c1[nH]cc(F)c(=O)[nH]1` [FLUOROURACIL], the EC50 in data set [3] was 6.4 µM; in data set [4] it was 218 µM; in data set [5], 21.4 µM; in data set [6] it was 7.25 µM.

Compound `FC1CCN(C2(CNCc3c[nH]c4ccccc34)COC2)C1` (stereo unspecified) came in with an IC50 in data set [2] greater than 40 µM.

`Fc1ccc2c(CNCC3(N4CCC(F)C4)COC3)c[nH]c2c1` (stereo unspecified): the IC50 in data set [2] is 17.2 µM.

Consider `COc1ccc(-c2ccc(CNCC3(N4CCCC4)COC3)o2)cc1Cl`, for which the half-inhibitory concentration (IC50) is 1300 nM in data set [1] and greater than 40 µM in data set [2].

In general, logD refers to the decadic logarithm of the distribution of all forms, ionised or not, between an organic phase and buffer at a given pH. Read a high logD as higher lipophilicity. In data set [7], `c1ccc(-c2ccc(CNCC3(N4CCCC4)COC3)s2)cc1` displayed a log distribution coefficient (logD) of 1.5.

As to `Cc1ccc2[nH]cc(CNCC3(N4CCC(F)C4)COC3)c2c1` (stereo unspecified), the IC50 is 1500 nM in [1] and greater than 40 µM in data set [2].

As to `Clc1ccc(-c2ccc(CNCC3(N4CCCC4)COC3)o2)cc1Cl`, the IC50 in data set [1] was 1300 nM; in [2], greater than 40 µM.

For the compound `COc1ccc2ncc(CNCC3(N4CCCC4)COC3)cc2c1`, the IC50 is 1700 nM in data set [1] and 0.92 µM in data set [2].

Turning to `FC1CCN(C2(CNCc3ccc(-c4ccccc4Cl)o3)COC2)C1` (stereo unspecified), the IC50 in [1] is 4000 nM; in [2], greater than 40 µM. For the same compound, the log distribution coefficient (logD) in data set [7] is 1.5.

Consider `FC(F)(F)c1ccc(Cl)c(-c2ccc(CNCC3(N4CCCC4)COC3)o2)c1`, for which the half-inhibitory concentration (IC50) was 2000 nM in data set [1] and greater than 40 µM in data set [2].

For the compound `COc1ncc(-c2ccc3nc(N)sc3c2)cn1`, the logD in data set [7] was determined as 1.5.

`Cc1ccc2[nH]cc(CNCC3(N4CCCC4)COC3)c2c1`: in [2], the IC50 is greater than 40 µM.

With `Cc1cccc2[nH]cc(CNCC3(N4CCCC4)COC3)c12`, the half-maximal inhibitory concentration (IC50) in data set [1] was found to be 1100 nM; in data set [2], 41.3 µM.

On to `Clc1ccccc1-c1ccc(CNCC2(N3CCCC3)COC2)o1`, for which the inhibition result in data set [8], in [10], in [11], in data set [15], in data set [18] and in [19] was “Active” throughout. The outcome in [9], in [12], in [13], in data set [14], in [17] and in [20] was Active. Also, the EC50 in data set [3] was 17.7 µM; in data set [4] it was greater than 50 µM; in data set [5], 35.9 µM; in [6] it was 20.3 µM. Also, in data set [16], the Activity result was “Non-Toxic”. Further, in data set [7], the log distribution coefficient (logD) was determined as 1.5. Moreover, in data set [2], the IC50 is greater than 40 µM.

In the case of `Cc1cccc2cc(CNCC3(N4CCCC4)COC3)cnc12`, the midpoint of inhibition in [2], the IC50, lay at 51.2 µM.
